Measurements reported in ChEMBL document CHEMBL1146887 (J Med Chem, 2006).
Active and inactive are the calls of the source. The rule behind the calls is not given here.

Target: T1, Delta-type opioid receptor (Homo sapiens, UniProt P41143)
Assay: Inverse agonist activity at human cloned delta opioid receptor expressed in CHO cells assessed as […] [35S]GTP-gamma-S binding in presence of 1 uM GDP relative to control
Assay type: functional, cell-based
Set-up: scale not given: the % may be the effect or the level left

T1 sequence (P41143 whole entry): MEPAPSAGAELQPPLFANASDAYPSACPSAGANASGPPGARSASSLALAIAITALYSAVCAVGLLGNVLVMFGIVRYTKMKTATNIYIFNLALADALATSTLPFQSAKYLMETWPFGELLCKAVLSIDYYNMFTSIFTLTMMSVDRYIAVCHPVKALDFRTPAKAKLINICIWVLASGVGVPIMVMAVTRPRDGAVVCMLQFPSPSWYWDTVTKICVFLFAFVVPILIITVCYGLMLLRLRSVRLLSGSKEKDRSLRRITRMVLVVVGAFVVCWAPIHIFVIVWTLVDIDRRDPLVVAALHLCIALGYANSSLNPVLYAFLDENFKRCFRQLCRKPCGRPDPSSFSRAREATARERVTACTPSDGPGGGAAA

| Compound | Activity [%] |
| --- | --- |
| C[C@H]1CN(C)[C@@H]2C[C@@H](NC(=O)C3(c4ccccc4)CCCC3)C[C@@]1(c1cccc(O)c1)C2 | 79 |
| Cc1ccccc1/C=C/CN1C[C@H](C)[C@@]2(c3cccc(O)c3)C[C@H](NC(=O)C(C)(C)c3ccccc3)C[C@@H]1C2 | 70 |
| C[C@H]1CN(C/C=C/c2ccccc2)[C@@H]2C[C@@H](NC(=O)C(C)(C)c3ccccc3)C[C@@]1(c1cccc(O)c1)C2 | 78 |
| C[C@H]1CN(CCCc2ccccc2)[C@@H]2C[C@@H](NC(=O)C3(c4ccccc4)CCCCCC3)C[C@@]1(c1cccc(O)c1)C2 | 70 |

Target: Mu-type opioid receptor (Homo sapiens) (UniProt P35372)
Sequence (P35372 whole entry): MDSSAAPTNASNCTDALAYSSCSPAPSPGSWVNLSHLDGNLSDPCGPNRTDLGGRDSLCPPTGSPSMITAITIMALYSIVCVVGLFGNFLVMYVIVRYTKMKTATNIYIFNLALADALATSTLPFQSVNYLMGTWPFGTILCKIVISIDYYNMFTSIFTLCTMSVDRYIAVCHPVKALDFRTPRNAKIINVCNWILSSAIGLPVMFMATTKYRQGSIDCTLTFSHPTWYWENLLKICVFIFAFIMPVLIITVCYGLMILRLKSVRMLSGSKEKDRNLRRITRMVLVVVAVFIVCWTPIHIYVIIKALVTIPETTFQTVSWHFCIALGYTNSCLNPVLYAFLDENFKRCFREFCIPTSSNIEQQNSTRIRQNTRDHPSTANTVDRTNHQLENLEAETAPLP
Assay: Antagonist activity at human cloned mu opioid receptor expressed in CHO cells assessed as inhibition of DAMGO-stimulated [35S]GTP-gamma-S binding in presence of 10 uM GDP
Assay type: functional, cell-based
Procedure, shortened: (§1)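 Membranes of CHO cells expressing cloned human receptor (0.4-0.6 pmol/mg), 20-40 µg protein, with 0.5 nM [³⁵S]GTPγS, 10 µM GDP final, 1% DMSO, in 20 mM Hepes pH 7.4, 100 mM NaCl, 10 mM MgCl₂; 1 h room temperature. Agonist curves (seven concentrations, 0.32-32 000 nM) ± one test concentration (µ 3-300, δ 1-50, κ 50-300 nM). Filtration over GF/B, scintillation counting; Ke as mean ± SE, ≥3 experiments.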

| Compound | Ke [nM] |
| --- | --- |
| C[C@H]1CN(C)[C@@H]2C[C@@H](NC(=O)C3(c4ccccc4)CCCC3)C[C@@]1(c1cccc(O)c1)C2 | 43.2 |
| Cc1ccccc1/C=C/CN1C[C@H](C)[C@@]2(c3cccc(O)c3)C[C@H](NC(=O)C(C)(C)c3ccccc3)C[C@@H]1C2 | 1.02 |
| C[C@H]1CN(C/C=C/c2ccccc2)[C@@H]2C[C@@H](NC(=O)C(C)(C)c3ccccc3)C[C@@]1(c1cccc(O)c1)C2 | 1.9 |
| C[C@H]1CN(CCCc2ccccc2)[C@@H]2C[C@@H](NC(=O)C3(c4ccccc4)CCCCCC3)C[C@@]1(c1cccc(O)c1)C2 | 24.4 |

Target: T1, Delta-type opioid receptor
Assay: Antagonist activity at human cloned delta opioid receptor expressed in CHO cells assessed as inhibition of DPDPE-stimulated [35S]GTP-gamma-S binding in presence of 10 uM GDP
Assay type: functional, cell-based
Procedure, shortened: as §1

| Compound | Ke [nM] |
| --- | --- |
| C[C@H]1CN(C)[C@@H]2C[C@@H](NC(=O)C3(c4ccccc4)CCCC3)C[C@@]1(c1cccc(O)c1)C2 | 76.8 |
| Cc1ccccc1/C=C/CN1C[C@H](C)[C@@]2(c3cccc(O)c3)C[C@H](NC(=O)C(C)(C)c3ccccc3)C[C@@H]1C2 | 0.47 |
| C[C@H]1CN(C/C=C/c2ccccc2)[C@@H]2C[C@@H](NC(=O)C(C)(C)c3ccccc3)C[C@@]1(c1cccc(O)c1)C2 | 0.81 |
| C[C@H]1CN(CCCc2ccccc2)[C@@H]2C[C@@H](NC(=O)C3(c4ccccc4)CCCCCC3)C[C@@]1(c1cccc(O)c1)C2 | 0.26 |

Target: Kappa-type opioid receptor (Homo sapiens) (UniProt P41145)
Sequence (P41145 whole entry): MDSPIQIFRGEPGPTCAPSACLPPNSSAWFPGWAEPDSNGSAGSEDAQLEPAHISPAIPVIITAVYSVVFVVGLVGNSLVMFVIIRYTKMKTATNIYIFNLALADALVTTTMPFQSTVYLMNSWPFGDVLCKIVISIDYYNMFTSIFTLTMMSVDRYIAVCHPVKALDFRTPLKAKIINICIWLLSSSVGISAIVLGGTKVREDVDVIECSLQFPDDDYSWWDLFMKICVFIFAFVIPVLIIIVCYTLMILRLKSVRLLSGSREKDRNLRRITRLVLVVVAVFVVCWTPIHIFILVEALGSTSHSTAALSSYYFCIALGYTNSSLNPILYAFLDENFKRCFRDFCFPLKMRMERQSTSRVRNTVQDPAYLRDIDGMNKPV
Assay: Antagonist activity at human cloned kappa opioid receptor expressed in CHO cells assessed as inhibition of U69593-stimulated [35S]GTPgammaS binding in presence of 10 uM GDP
Assay type: functional, cell-based
Procedure, shortened: as §1

| Compound | Ke [nM] |
| --- | --- |
| C[C@H]1CN(C)[C@@H]2C[C@@H](NC(=O)C3(c4ccccc4)CCCC3)C[C@@]1(c1cccc(O)c1)C2 | 61 |
| Cc1ccccc1/C=C/CN1C[C@H](C)[C@@]2(c3cccc(O)c3)C[C@H](NC(=O)C(C)(C)c3ccccc3)C[C@@H]1C2 | 6.7 |
| C[C@H]1CN(C/C=C/c2ccccc2)[C@@H]2C[C@@H](NC(=O)C(C)(C)c3ccccc3)C[C@@]1(c1cccc(O)c1)C2 | 15.8 |
| C[C@H]1CN(CCCc2ccccc2)[C@@H]2C[C@@H](NC(=O)C3(c4ccccc4)CCCCCC3)C[C@@]1(c1cccc(O)c1)C2 | 17.5 |

Target: Opioid receptors; mu & delta (Homo sapiens) (UniProt P41143+P35372)
Sequence (P35372 whole entry, looked up): as the sequence (P35372 whole entry) above
Sequence (P41143 whole entry, looked up): as the sequence (P41143 whole entry) above
Assay: Selectivity for human cloned delta opioid receptor over mu opioid receptor
Assay type: protein assay
Procedure, shortened: (§2)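 Ratios of Ke values from [³⁵S]GTPγS antagonism assays at cloned human µ, δ and κ receptors in CHO membranes, each run with 10 µM GDP final against DAMGO, DPDPE or U69593 agonist curves.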

| Compound | Ratio Ke |
| --- | --- |
| Oc1ccc2c3c1O[C@H]1c4[nH]c5ccccc5c4C[C@@]4(O)[C@@H](C2)N(CC2CC2)CC[C@]314 | 157 |
| C[C@H]1CN(C)[C@@H]2C[C@@H](NC(=O)C3(c4ccccc4)CCCC3)C[C@@]1(c1cccc(O)c1)C2 | 0.6 |
| Cc1ccccc1/C=C/CN1C[C@H](C)[C@@]2(c3cccc(O)c3)C[C@H](NC(=O)C(C)(C)c3ccccc3)C[C@@H]1C2 | 2.2 |
| C[C@H]1CN(C/C=C/c2ccccc2)[C@@H]2C[C@@H](NC(=O)C(C)(C)c3ccccc3)C[C@@]1(c1cccc(O)c1)C2 | 2.4 |
| C[C@H]1CN(CCCc2ccccc2)[C@@H]2C[C@@H](NC(=O)C3(c4ccccc4)CCCCCC3)C[C@@]1(c1cccc(O)c1)C2 | 93 |

Target: Opioid receptors; delta & kappa (Homo sapiens) (UniProt P41145+P41143)
Sequence (P41143 whole entry, looked up): as the sequence (P41143 whole entry) above
Sequence (P41145 whole entry, looked up): as the sequence (P41145 whole entry) above
Assay: Selectivity for human cloned delta opioid receptor over kappa opioid receptor
Assay type: protein assay
Procedure, shortened: as §2

| Compound | Ratio Ke |
| --- | --- |
| Oc1ccc2c3c1O[C@H]1c4[nH]c5ccccc5c4C[C@@]4(O)[C@@H](C2)N(CC2CC2)CC[C@]314 | 77 |
| C[C@H]1CN(C)[C@@H]2C[C@@H](NC(=O)C3(c4ccccc4)CCCC3)C[C@@]1(c1cccc(O)c1)C2 | 0.8 |
| Cc1ccccc1/C=C/CN1C[C@H](C)[C@@]2(c3cccc(O)c3)C[C@H](NC(=O)C(C)(C)c3ccccc3)C[C@@H]1C2 | 14 |
| C[C@H]1CN(C/C=C/c2ccccc2)[C@@H]2C[C@@H](NC(=O)C(C)(C)c3ccccc3)C[C@@]1(c1cccc(O)c1)C2 | 20 |
| C[C@H]1CN(CCCc2ccccc2)[C@@H]2C[C@@H](NC(=O)C3(c4ccccc4)CCCCCC3)C[C@@]1(c1cccc(O)c1)C2 | 67 |

Target: T1, Delta-type opioid receptor
Assay: Agonist activity at delta opioid receptor at 31.6 uM
Assay type: functional

| Compound | Activity |
| --- | --- |
| Oc1ccc2c3c1O[C@H]1c4[nH]c5ccccc5c4C[C@@]4(O)[C@@H](C2)N(CC2CC2)CC[C@]314 | inactive |
| C[C@H]1CN(C)[C@@H]2C[C@@H](NC(=O)C3(c4ccccc4)CCCC3)C[C@@]1(c1cccc(O)c1)C2 | inactive |
| Cc1ccccc1/C=C/CN1C[C@H](C)[C@@]2(c3cccc(O)c3)C[C@H](NC(=O)C(C)(C)c3ccccc3)C[C@@H]1C2 | inactive |
| C[C@H]1CN(C/C=C/c2ccccc2)[C@@H]2C[C@@H](NC(=O)C(C)(C)c3ccccc3)C[C@@]1(c1cccc(O)c1)C2 | inactive |
| C[C@H]1CN(CCCc2ccccc2)[C@@H]2C[C@@H](NC(=O)C3(c4ccccc4)CCCCCC3)C[C@@]1(c1cccc(O)c1)C2 | inactive |

Target: Mu-type opioid receptor (Homo sapiens) (UniProt P35372)
Assay: Intrinsic activity at mu opioid receptor in presence of 1 uM GDP
Assay type: functional

| Compound | Activity |
| --- | --- |
| Oc1ccc2c3c1O[C@H]1c4[nH]c5ccccc5c4C[C@@]4(O)[C@@H](C2)N(CC2CC2)CC[C@]314 | inactive |
| C[C@H]1CN(C)[C@@H]2C[C@@H](NC(=O)C3(c4ccccc4)CCCC3)C[C@@]1(c1cccc(O)c1)C2 | inactive |
| Cc1ccccc1/C=C/CN1C[C@H](C)[C@@]2(c3cccc(O)c3)C[C@H](NC(=O)C(C)(C)c3ccccc3)C[C@@H]1C2 | inactive |
| C[C@H]1CN(C/C=C/c2ccccc2)[C@@H]2C[C@@H](NC(=O)C(C)(C)c3ccccc3)C[C@@]1(c1cccc(O)c1)C2 | inactive |
| C[C@H]1CN(CCCc2ccccc2)[C@@H]2C[C@@H](NC(=O)C3(c4ccccc4)CCCCCC3)C[C@@]1(c1cccc(O)c1)C2 | inactive |

Target: Kappa-type opioid receptor (Homo sapiens) (UniProt P41145)
Assay: Intrinsic activity at kappa opioid receptor in presence of 1 uM GDP
Assay type: functional

| Compound | Activity |
| --- | --- |
| Oc1ccc2c3c1O[C@H]1c4[nH]c5ccccc5c4C[C@@]4(O)[C@@H](C2)N(CC2CC2)CC[C@]314 | inactive |
| C[C@H]1CN(C)[C@@H]2C[C@@H](NC(=O)C3(c4ccccc4)CCCC3)C[C@@]1(c1cccc(O)c1)C2 | inactive |
| Cc1ccccc1/C=C/CN1C[C@H](C)[C@@]2(c3cccc(O)c3)C[C@H](NC(=O)C(C)(C)c3ccccc3)C[C@@H]1C2 | inactive |
| C[C@H]1CN(C/C=C/c2ccccc2)[C@@H]2C[C@@H](NC(=O)C(C)(C)c3ccccc3)C[C@@]1(c1cccc(O)c1)C2 | inactive |
| C[C@H]1CN(CCCc2ccccc2)[C@@H]2C[C@@H](NC(=O)C3(c4ccccc4)CCCCCC3)C[C@@]1(c1cccc(O)c1)C2 | inactive |

Target: T1, Delta-type opioid receptor
Assay: Inverse agonist activity at human cloned delta opioid receptor expressed in CHO cells assessed as […] [35S]GTP-gamma-S binding in presence of 1 uM GDP
Assay type: functional, cell-based

| Compound | IC50 [nM] |
| --- | --- |
| C[C@H]1CN(C)[C@@H]2C[C@@H](NC(=O)C3(c4ccccc4)CCCC3)C[C@@]1(c1cccc(O)c1)C2 | 95 |
| Cc1ccccc1/C=C/CN1C[C@H](C)[C@@]2(c3cccc(O)c3)C[C@H](NC(=O)C(C)(C)c3ccccc3)C[C@@H]1C2 | 0.12 |
| C[C@H]1CN(C/C=C/c2ccccc2)[C@@H]2C[C@@H](NC(=O)C(C)(C)c3ccccc3)C[C@@]1(c1cccc(O)c1)C2 | 0.72 |
| C[C@H]1CN(CCCc2ccccc2)[C@@H]2C[C@@H](NC(=O)C3(c4ccccc4)CCCCCC3)C[C@@]1(c1cccc(O)c1)C2 | 0.39 |
